Laboratory results published in ChEMBL document CHEMBL3414521, “Discovery of the 2-phenyl-4,5,6,7-Tetrahydro-1H-indole as a novel anti-hepatitis C virus targeting scaffold” (Eur J Med Chem, 2015).
Active and inactive are the calls of the source. The calls are words filed in the database; no cut-off is given here.

How the values were obtained:
Hepatitis C virus [1] = assay: Antiviral activity against HCV genotype 2a infected in HuH7.5-FGR-JC1_Rluc2A cells at 50 uM by […] luciferase reporter gene assay; format: functional, Hepacivirus hominis; details: for inhibition: Hepacivirus hominis
Hepatitis C virus [2] = assay: Antiviral activity against HCV genotype 1b infected in HuH7/Rep-Feo1b cells at 50 uM by firefly luciferase reporter gene assay; format: functional; details: for inhibition: Hepacivirus hominis; for inhibition at 50 µM: Huh-7
Outline: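 Replicon reporter cells (gt 1b in Huh7/Rep-Feo1b, firefly luciferase; gt 2a in Huh7.5-FGR-JC1-Rluc2A, Renilla luciferase) kept in DMEM with 10% FCS and 0.5 mg/mL G418, 37 °C, 5% CO2. About 1×10^4 cells per well were treated at 50 μM for 48 h in 1.0% DMSO. Luciferase signal was read relative to DMSO-treated cells as % inhibition.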

[3] = Cytotoxicity against human Huh7.5 cells after 48 hrs by MTS assay; format: cell-based; details: huh-7, 48 h
Outline: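 Parental Huh7.5 cells grown in DMEM with 10% FCS without G418, 37 °C, 5% CO2; treated at 6–8 doses for 48 h. Viability by MTS bioreduction to formazan; CC50 as concentration halving MTS conversion relative to DMSO controls, mean ± SD of three independent experiments.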

Hepatitis C virus [4] = assay: Antiviral activity against HCV genotype 2a infected in HuH7.5-FGR-JC1_Rluc2A cells by […]; format: functional, Hepacivirus hominis
[5] = Selectivity index, ratio of CC50 for human Huh7.5 cells to EC50 for HCV genotype 2a infected in HuH7.5-FGR-JC1_Rluc2A cells; parameters: species or system Huh-7
Hepatitis C virus [6] = assay: Antiviral activity against HCV genotype 1b infected in HuH7/Rep-Feo1b cells by firefly luciferase reporter gene assay; format: functional, cell-based, Hepacivirus hominis; details: Huh-7
Outline: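 Huh7 cells carrying autonomously replicating gt 1b replicon with firefly luciferase reporter; ~1×10^4 cells/well treated 48 h, 1.0% DMSO final. Primary screen at 50 μM; actives titrated over 8–12 quarter-log dilutions. Luciferase signal relative to DMSO-treated controls; EC50 from dose-response curves, mean ± SD of three independent experiments.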

[7] = Selectivity index, ratio of CC50 for human Huh7.5 cells to EC50 for HCV genotype 1b infected in HuH7/Rep-Feo1b cells; parameters: species or system Huh-7

Cc1nn(Cc2ccccc2)c(C)c1CC(=O)O
inhibition at 50 µM (Hepatitis C virus [1]): 14% | inhibition (Hepatitis C virus [2]): inactive | CC50 [3]: > 200 µM

Cc1cccc(N2CC(c3nc4ccccc4[nH]3)CC2=O)c1 (centres undefined)
EC50 (Hepatitis C virus [4]): 17.3 µM | inhibition at 50 µM (Hepatitis C virus [1]): 77% | inhibition at 50 µM (Hepatitis C virus [2]): 21% | CC50 [3]: > 200 µM | Ratio CC50/EC50 [5]: >12

C[C@@]12CC3C(=O)N4[C@H](C[C@@]5(C)C(=O)CCCC[C@@H]45)C(=O)N3[C@@H]1CCCCC2=O (mixture of isomers)
inhibition at 50 µM (Hepatitis C virus [1]): 28% | inhibition (Hepatitis C virus [2]): inactive | CC50 [3]: > 200 µM

O=C(O)c1cc(-c2ccncc2)nc2ccccc12
inhibition at 50 µM (Hepatitis C virus [1]): 49% | inhibition (Hepatitis C virus [2]): inactive | CC50 [3]: > 200 µM

COc1ccc(CN2CC(C)n3c(nc4cccnc43)C2=O)c(OC)c1 (racemic)
inhibition at 50 µM (Hepatitis C virus [1]): 48% | inhibition at 50 µM (Hepatitis C virus [2]): 45% | CC50 [3]: > 200 µM

COC(=O)c1cc(C(=O)O)cc(-c2cc3c(n2Cc2ccccc2)CCCC3)c1
EC50 (Hepatitis C virus [4]): 9.9 µM | inhibition at 50 µM (Hepatitis C virus [1]): 96% | EC50 (Hepatitis C virus [6]): 35.8 µM | inhibition at 50 µM (Hepatitis C virus [2]): 81% | CC50 [3]: 45.6 µM | Ratio CC50/EC50 [7]: >1 | Ratio CC50/EC50 [5]: >5

Br.CC(=O)N[C@]12CCN(Cc3ccccc3)C[C@H]1[C@H](c1ccccc1)NC2 (racemic)
EC50 (Hepatitis C virus [4]): 4.9 µM | inhibition at 50 µM (Hepatitis C virus [1]): 73% | inhibition (Hepatitis C virus [2]): inactive | CC50 [3]: > 200 µM | Ratio CC50/EC50 [5]: >41

C[C@@]12C[C@@H]3C(=O)Nc4ccccc4C(=O)N3[C@@H]1CCCCC2=O (racemic)
inhibition (Hepatitis C virus [1]): inactive | inhibition (Hepatitis C virus [2]): inactive | CC50 [3]: > 200 µM

NC(=O)Cn1c(-c2ccccc2)cc2c1CCCC2
inhibition at 50 µM (Hepatitis C virus [1]): 48% | inhibition at 50 µM (Hepatitis C virus [2]): 37% | CC50 [3]: > 200 µM

CC(C(N)=O)n1c(-c2ccccc2)cc2c1CCCC2 (centres undefined)
EC50 (Hepatitis C virus [4]): 15.4 µM | inhibition at 50 µM (Hepatitis C virus [1]): 83% | inhibition at 50 µM (Hepatitis C virus [2]): 50% | CC50 [3]: 156 µM | Ratio CC50/EC50 [5]: >10

CC1CN(C(=O)c2ccccc2)c2ccccc2NC1=O (centres undefined)
EC50 (Hepatitis C virus [4]): 14.1 µM | inhibition at 50 µM (Hepatitis C virus [1]): 77% | inhibition at 50 µM (Hepatitis C virus [2]): 21% | CC50 [3]: > 200 µM | Ratio CC50/EC50 [5]: >14

Cc1nn(Cc2ccccc2)c(C)c1C(=O)O
inhibition (Hepatitis C virus [1]): inactive | inhibition at 50 µM (Hepatitis C virus [2]): 19% | CC50 [3]: > 200 µM

Oc1ccccc1-c1cc2c(n1Cc1ccccc1)CCCC2
EC50 (Hepatitis C virus [4]): 6.5 µM | inhibition at 50 µM (Hepatitis C virus [1]): 99% | EC50 (Hepatitis C virus [6]): 9.2 µM | inhibition at 50 µM (Hepatitis C virus [2]): 96% | CC50 [3]: 48.9 µM | Ratio CC50/EC50 [7]: 5 | Ratio CC50/EC50 [5]: 8

COc1cccc(C(=O)Nc2cc(C)nc3ccc(C)cc23)c1
inhibition at 50 µM (Hepatitis C virus [1]): 99% | inhibition at 50 µM (Hepatitis C virus [2]): 88% | CC50 [3]: < 25 µM

Br.CC(=O)[C@]12CCN(Cc3ccccc3)C[C@H]1[C@H](c1ccccc1)NC2 (racemic)
EC50 (Hepatitis C virus [4]): 17.4 µM | inhibition at 50 µM (Hepatitis C virus [1]): 76% | inhibition (Hepatitis C virus [2]): inactive | CC50 [3]: > 200 µM | Ratio CC50/EC50 [5]: >11

COc1ccc(NS(=O)(=O)c2ccc(CN3C(=O)c4ccccc4C3=O)cc2)cc1
EC50 (Hepatitis C virus [4]): 22.5 µM | inhibition at 50 µM (Hepatitis C virus [1]): 60% | inhibition at 50 µM (Hepatitis C virus [2]): 39% | CC50 [3]: > 200 µM | Ratio CC50/EC50 [5]: >9

O=C(O)CCn1c(-c2ccccc2)cc2ccccc21
inhibition at 50 µM (Hepatitis C virus [1]): 54% | inhibition at 50 µM (Hepatitis C virus [2]): 26%

Cc1ccc2[nH]c(=O)c(CN(Cc3ccccc3)C(=O)c3ccc(NC(=N)N)cc3)cc2c1
inhibition at 50 µM (Hepatitis C virus [1]): 44% | inhibition (Hepatitis C virus [2]): inactive | CC50 [3]: > 200 µM

CCOC(=O)[C@@H](C)N1C(=O)C(=O)c2ccccc21
EC50 (Hepatitis C virus [4]): 7.3 µM | inhibition at 50 µM (Hepatitis C virus [1]): 85% | inhibition at 50 µM (Hepatitis C virus [2]): 19% | CC50 [3]: > 200 µM | Ratio CC50/EC50 [5]: >27

CC1(CO)CCN2CCCCC21 (racemic)
inhibition at 50 µM (Hepatitis C virus [1]): 25% | inhibition at 50 µM (Hepatitis C virus [2]): 50% | CC50 [3]: > 200 µM

C=CCn1c(-c2ccccc2)cc2c1CCCC2
EC50 (Hepatitis C virus [4]): 32.1 µM | inhibition at 50 µM (Hepatitis C virus [1]): 69% | inhibition at 50 µM (Hepatitis C virus [2]): 35% | CC50 [3]: 119 µM | Ratio CC50/EC50 [5]: 4

Cc1ccc2[nH]c(=O)c(CN(CCc3ccccc3)C(=O)c3ccc(OCCN(C)C)cc3)cc2c1
EC50 (Hepatitis C virus [4]): 24.8 µM | inhibition at 50 µM (Hepatitis C virus [1]): 61% | inhibition at 50 µM (Hepatitis C virus [2]): 45% | CC50 [3]: > 200 µM | Ratio CC50/EC50 [5]: >8

O=C(O)C1CC(=O)N(CCc2c[nH]c3ccccc23)C1 (centres undefined)
EC50 (Hepatitis C virus [4]): 48.5 µM | inhibition at 50 µM (Hepatitis C virus [1]): 51% | inhibition at 50 µM (Hepatitis C virus [2]): 22% | CC50 [3]: > 200 µM | Ratio CC50/EC50 [5]: >4

CC(C)(C)OC(=O)N1CC(=O)[C@]2(C)CCN(Cc3ccccc3)[C@@H]2C1 (relative stereo)
EC50 (Hepatitis C virus [4]): 6 µM | inhibition at 50 µM (Hepatitis C virus [1]): 98% | EC50 (Hepatitis C virus [6]): 24.3 µM | inhibition at 50 µM (Hepatitis C virus [2]): 73% | CC50 [3]: 115 µM | Ratio CC50/EC50 [7]: 5 | Ratio CC50/EC50 [5]: >19

O=C1CC(c2nc3ccccc3[nH]2)CN1Cc1ccccc1 (centres undefined)
EC50 (Hepatitis C virus [4]): 21.1 µM | inhibition at 50 µM (Hepatitis C virus [1]): 67% | inhibition (Hepatitis C virus [2]): inactive | CC50 [3]: > 200 µM | Ratio CC50/EC50 [5]: >9

O=C(O)C1CCCN(S(=O)(=O)c2ccccc2)C1 (racemic)
EC50 (Hepatitis C virus [4]): 28.1 µM | inhibition at 50 µM (Hepatitis C virus [1]): 62% | inhibition (Hepatitis C virus [2]): inactive | CC50 [3]: > 200 µM | Ratio CC50/EC50 [5]: >7

O=C(O)c1nn(Cc2ccccc2)c2ccccc12
inhibition at 50 µM (Hepatitis C virus [1]): 46% | inhibition (Hepatitis C virus [2]): inactive | CC50 [3]: > 200 µM

Cc1ccc2[nH]c(=O)c(CN(Cc3ccc(F)cc3)C(=O)c3ccc(NC(=N)N)cc3)cc2c1
inhibition at 50 µM (Hepatitis C virus [1]): 29% | inhibition at 50 µM (Hepatitis C virus [2]): 54% | CC50 [3]: > 200 µM

CC(=O)c1cn(CC(=O)O)c2ccccc12
inhibition at 50 µM (Hepatitis C virus [1]): 55% | inhibition (Hepatitis C virus [2]): inactive | CC50 [3]: > 200 µM

CCn1cc(-c2ccccc2)c(C(=O)O)c1C
inhibition at 50 µM (Hepatitis C virus [1]): 36% | inhibition (Hepatitis C virus [2]): inactive | CC50 [3]: > 200 µM

CCn1cc(-c2ccccc2)c(C(N)=O)c1C
EC50 (Hepatitis C virus [4]): 23.6 µM | inhibition at 50 µM (Hepatitis C virus [1]): 66% | inhibition at 50 µM (Hepatitis C virus [2]): 49% | CC50 [3]: > 200 µM | Ratio CC50/EC50 [5]: >8

c1ccc(Cn2c(-c3cccnc3)cc3c2CCCC3)cc1
inhibition at 50 µM (Hepatitis C virus [1]): 99% | inhibition at 50 µM (Hepatitis C virus [2]): 92% | CC50 [3]: < 25 µM

CC(=O)N[C@@]12CCN(C(=O)OC(C)(C)C)C[C@@H]1CN(C(=O)OC(C)(C)C)C2 (racemic)
inhibition at 50 µM (Hepatitis C virus [1]): 43% | inhibition (Hepatitis C virus [2]): inactive | CC50 [3]: > 200 µM

Cc1ccc(CN(Cc2cc3cc(C)ccc3[nH]c2=O)C(=O)c2ccc(CN3CCN(C)CC3)cc2)cc1
inhibition at 50 µM (Hepatitis C virus [1]): 99% | inhibition at 50 µM (Hepatitis C virus [2]): 92% | CC50 [3]: < 25 µM

Cc1nc2c(c(C)nn2-c2ccccc2)c(C)c1CCC(=O)O
EC50 (Hepatitis C virus [4]): 11.7 µM | inhibition at 50 µM (Hepatitis C virus [1]): 78% | inhibition (Hepatitis C virus [2]): inactive | CC50 [3]: > 200 µM | Ratio CC50/EC50 [5]: >17

O=C1CC(c2nc3ccccc3[nH]2)CN1C1CCCCC1 (centres undefined)
EC50 (Hepatitis C virus [4]): 15.6 µM | inhibition at 50 µM (Hepatitis C virus [1]): 72% | inhibition at 50 µM (Hepatitis C virus [2]): 19% | CC50 [3]: > 200 µM | Ratio CC50/EC50 [5]: >13

CCn1cc(C(=O)Nc2ccccc2C(N)=O)c(=O)c2cc(OC)ccc21
EC50 (Hepatitis C virus [4]): 20.6 µM | inhibition at 50 µM (Hepatitis C virus [1]): 65% | inhibition at 50 µM (Hepatitis C virus [2]): 17% | CC50 [3]: 85.6 µM | Ratio CC50/EC50 [5]: 4
